Publication PMC3985699 (Journal of the American Chemical Society, 2014)
Converted amounts (≈) assume the structure as drawn.

Tests used:
[1] = tested on: S. hemolyticus ATCC 29970; assay: MIC by microdilution; format: cell-based; conditions: Streptococcus pyogenes, ATCC29970
S. aureus VRS1 = assay: MIC by microdilution; format: cell-based; conditions: Staphylococcus aureus, MRSA
Procedure, shortened: (§1)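 S. aureus was tested by CLSI broth microdilution in cation-adjusted Mueller Hinton II broth, final inoculum 5 × 10⁵ CFU/mL, 35 °C, read after 16–20 or 20–24 h; oxacillin was tested with 2% NaCl. MIC was the lowest concentration without visible growth, in triplicate. For ATCC 29213, inocula of 5 × 10⁶ and 5 × 10⁷ CFU/mL were also tested.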

E. faecalis 99 (Van R) = assay: MIC by microdilution; format: cell-based; conditions: Enterococcus faecalis
Procedure, shortened: (§2)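 CLSI broth microdilution in cation-adjusted Mueller Hinton II broth, final inoculum 5 × 10⁵ CFU/mL. Plates incubated at 35 °C and read after 16–20 or 20–24 h depending on species. MIC taken as the lowest concentration with no visible growth. All determinations in triplicate.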

S. aureus NRS119 = assay: MIC by microdilution; format: cell-based; conditions: Staphylococcus aureus
Procedure, shortened: as §1

S. oralis ATCC 9811 = assay: MIC by microdilution; format: cell-based; conditions: Streptococcus oralis, ATCC9811
Procedure, shortened: (§3)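 Streptococcal MICs came from CLSI broth microdilution in cation-adjusted Mueller Hinton II broth with 5% lysed horse blood. Final inoculum 5 × 10⁵ CFU/mL, incubation at 35 °C, read after 16–20 or 20–24 h depending on species. MIC was the lowest concentration without visible growth, determined in triplicate.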

red blood cells = assay: Hemolysis assay; format: cell-based, horse; conditions: horse RBCs, 37 °C, 1 h; 3% values at 64 μg/mL (32-fold above the MIC)
S. aureus ATCC 29213 = assay: MIC by microdilution; format: cell-based; conditions: Staphylococcus aureus, ATCC29213
Procedure, shortened: as §1

S. aureus ATCC 27660 = assay: MIC by microdilution; format: cell-based; conditions: Staphylococcus aureus, ATCC27660
Procedure, shortened: as §1

S. pyogenes ATCC 49399 = assay: MIC by microdilution; format: cell-based; conditions: Streptococcus pyogenes, ATCC49399
Procedure, shortened: as §3

E. faecium 106 (Van R) = assay: MIC by microdilution; format: cell-based; conditions: Enterococcus faecium
Procedure, shortened: as §2

S. epidermis ATCC 35547 = assay: MIC by microdilution; format: cell-based
Procedure, shortened: as §2

S. aureus VRS2 = assay: MIC by microdilution; format: cell-based; conditions: Staphylococcus aureus, MRSA
Procedure, shortened: as §1

S. aureus NRS120 = assay: MIC by microdilution; format: cell-based; conditions: Staphylococcus aureus
Procedure, shortened: as §1

E. faecalis ATCC 29212 = assay: MIC by microdilution; format: cell-based; conditions: Enterococcus faecalis, ATCC29212
Procedure, shortened: as §2

[2] = tested on: E. faecium 119–39A (Van S); assay: MIC by microdilution; format: cell-based; conditions: Enterococcus faecium
Procedure, shortened: as §2

E. faecalis 201 (Van S) = assay: MIC by microdilution; format: cell-based; conditions: Enterococcus faecalis
Procedure, shortened: as §2

E. faecium NCTC 7171 = assay: MIC by microdilution; format: cell-based; conditions: Enterococcus faecium, NCTC7171
Procedure, shortened: as §2

S. aureus NRS100 (COL) = assay: MIC by microdilution; format: cell-based; conditions: Staphylococcus aureus
Procedure, shortened: as §1

Pharmacokinetics in mice = format: in vivo
Procedure, shortened: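 Female ICR mice received a single 50 mg/kg dose, either iv in 10% DMSO/25% Tween-80/65% water or po by gavage (n = 3 per time point). Terminal blood was taken at 2 min–24 h after iv and 0.5–48 h after po, then centrifuged for plasma. Plasma was precipitated with acetonitrile containing internal standard and analysed by C18 UPLC-ESI(+)-MRM against calibration curves in blank mouse plasma.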

[3] = ICR, mouse, plasma, iv, 50 mg/kg
[4] = female, ICR, mouse, plasma, po, 50 mg/kg

| SMILES | MIC [1] [µg/mL] | MIC (S. aureus VRS1) [µg/mL] | MIC (E. faecalis 99 (Van R)) [µg/mL] | MIC (S. aureus NRS119) [µg/mL] | MIC (S. oralis ATCC 9811) [µg/mL] | MIC (S. aureus ATCC 29213) [µg/mL] | MIC (S. aureus ATCC 27660) [µg/mL] | MIC (S. pyogenes ATCC 49399) [µg/mL] | MIC (E. faecium 106 (Van R)) [µg/mL] | MIC (S. epidermis ATCC 35547) [µg/mL] | MIC (S. aureus VRS2) [µg/mL] | MIC (S. aureus NRS120) [µg/mL] | MIC (E. faecalis ATCC 29212) [µg/mL] | MIC [2] [µg/mL] | MIC (E. faecalis 201 (Van S)) [µg/mL] | MIC (E. faecium NCTC 7171) [µg/mL] | MIC (S. aureus NRS100 (COL)) [µg/mL] | further results |
| --- | --- | --- | --- | --- | --- | --- | --- | --- | --- | --- | --- | --- | --- | --- | --- | --- | --- | --- |
| Nc1ccc(-c2nc(-c3ccc(Oc4ccc(C(F)(F)F)cc4)cc3)no2)cc1 [Compound 4, 4-(3-(4-(4-(Trifluoromethyl)phenoxy)phenyl)-1,2,4-oxadiazol-5-yl)aniline] | 4 (≈ 10.1 µM) | 2 (≈ 5.03 µM) | 2 (≈ 5.03 µM) | 2 (≈ 5.03 µM) | 32 (≈ 80.5 µM) | 2 (≈ 5.03 µM) | 2 (≈ 5.03 µM) | 32 (≈ 80.5 µM) | 2 (≈ 5.03 µM) | 2 (≈ 5.03 µM) | 2 (≈ 5.03 µM) | 2 (≈ 5.03 µM) | 2 (≈ 5.03 µM) | 1 (≈ 2.52 µM) | > 32 | 2 (≈ 5.03 µM) | 2 (≈ 5.03 µM) | hemolysis of red blood cells (red blood cells): not hemolytic at all; AUC(0-inf) (Pharmacokinetics in mice; [3]): 153 µg·h/mL; Vd (Pharmacokinetics in mice; [3]): 0.72 L/kg; clearance (Pharmacokinetics in mice; [3]): 5.4 mL/min/kg; AUC(0-inf) (Pharmacokinetics in mice; [4]): 154 µg·h/mL; Cmax (Pharmacokinetics in mice; [4]): 10000 ng/mL; Tmax (Pharmacokinetics in mice; [4]): 2 h; higher systemic exposure relative to comparator compound (Pharmacokinetics in mice; mice, 50 mg/kg iv, compound 3 vs compound 2, compound 4 vs compound 3): 3.5 fold; volume of distribution (in words) (Pharmacokinetics in mice; mice, single 50 mg/kg iv): large volume of distribution |
| CC(=O)NC[C@H]1CN(c2ccc(N3CCOCC3)c(F)c2)C(=O)O1 [linezolid, reference compound] | 2 (≈ 5.93 µM) | 2 (≈ 5.93 µM) | 1 (≈ 2.96 µM) | 32 (≈ 94.9 µM) | 1 (≈ 2.96 µM) | 4 (≈ 11.9 µM) | 2 (≈ 5.93 µM) | 1 (≈ 2.96 µM) | 1 (≈ 2.96 µM) | 1 (≈ 2.96 µM) | 2 (≈ 5.93 µM) | 32 (≈ 94.9 µM) | 2 (≈ 5.93 µM) | 2 (≈ 5.93 µM) | 2 (≈ 5.93 µM) | 2 (≈ 5.93 µM) | 2 (≈ 5.93 µM) |  |
| CN[C@H](CC(C)C)C(=O)N[C@H]1C(=O)N[C@@H](CC(N)=O)C(=O)N[C@H]2C(=O)N[C@H]3C(=O)N[C@H](C(=O)N[C@H](C(=O)O)c4cc(O)cc(O)c4-c4cc3ccc4O)[C@H](O)c3ccc(c(Cl)c3)Oc3cc2cc(c3O[C@@H]2O[C@H](CO)[C@@H](O)[C@H](O)[C@H]2O[C@H]2C[C@](C)(N)[C@H](O)[C@H](C)O2)Oc2ccc(cc2Cl)[C@H]1O [vancomycin, reference compound] | 2 (≈ 1.38 µM) | 512 (≈ 353 µM) | 128 (≈ 88.3 µM) | 2 (≈ 1.38 µM) | 0.5 (≈ 0.345 µM) |  | 1 (≈ 0.69 µM) | 0.6 (≈ 0.414 µM) | 256 (≈ 177 µM) | 16 (≈ 11 µM) | 64 (≈ 44.2 µM) | 2 (≈ 1.38 µM) | 2 (≈ 1.38 µM) | 0.5 (≈ 0.345 µM) | 1 (≈ 0.69 µM) | 0.5 (≈ 0.345 µM) | 2 (≈ 1.38 µM) |  |
